Reference: ChEMBL document CHEMBL4251593, “Nontoxic combretafuranone analogues with high in vitro antibacterial activity” (Eur J Med Chem, 2018)
In brackets after ≈: the same amount, converted by molar mass.

Tests used:
TERT-RPE1 [1] = assay: Cytotoxicity against human RPE1 cells assessed as reduction in cell viability after 48 hrs by ATPlite-based luminescent assay; conditions: RPE-1, 48 h
Procedure, shortened: (§1)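 Cells were grown […] with 10% FBS, glutamax, NEAA and pen/strep at 37 °C, 5% CO2. Media were DMEM for RPE-1, HepG2 and BJ (BJ plus 10 ng/ml bFGF), F-12K for PC3, and IMDM for K562/HL-60. Cells were seeded at 500 per well and dosed from DMSO at 12 concentrations, 40 µM to 1 nM, in triplicate. After 48 h, intracellular ATP was read by luminescence. ED50 was obtained by variable-slope nonlinear regression.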

BJ = assay: Cytotoxicity against human BJ cells assessed as reduction in cell viability after 48 hrs by ATPlite-based luminescent assay; procedure, shortened: as §1
K562 [2] = assay: Cytotoxicity against human K562 cells assessed as reduction in cell viability after 48 hrs by ATPlite-based luminescent assay; conditions: K562, 48 h; procedure, shortened: as §1
HL-60 [3] = assay: Cytotoxicity against human HL60 cells assessed as reduction in cell viability after 48 hrs by ATPlite-based luminescent assay; conditions: HL-60, 48 h; procedure, shortened: as §1
PC-3 [4] = assay: Cytotoxicity against human PC3 cells assessed as reduction in cell viability after 48 hrs by ATPlite-based luminescent assay; conditions: PC-3, 48 h; procedure, shortened: as §1
MCF7 = assay: Cytotoxicity against human MCF7 cells assessed as reduction in cell viability after 48 hrs by ATPlite-based luminescent assay; conditions: MCF7, 48 h
HepG2 [5] = assay: Cytotoxicity against human HepG2 cells assessed as reduction in cell viability after 48 hrs by ATPlite-based luminescent assay; conditions: HepG2, 48 h; procedure, shortened: as §1
TERT-RPE1 [6] = assay: Induction of apoptosis in human RPE1 cells assessed as caspase 3/7 activity after 24 hrs by caspase-glo luminescent assay; assay type: cell-based; conditions: RPE-1, 24 h
Procedure, shortened: (§2)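 Cells were seeded at 500 per well in their growth media and exposed to 12 concentrations from 40 µM to 1 nM, delivered from DMSO, in triplicate. After 24 h, caspase-3/7 activity was read by Caspase-Glo luminescence. Data were normalized and ED50 was fitted by variable-slope nonlinear regression.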

K562 [7] = assay: Induction of apoptosis in human K562 cells assessed as caspase 3/7 activity after 24 hrs by caspase-glo luminescent assay; assay type: cell-based; conditions: K562, 24 h; procedure, shortened: as §2
HL-60 [8] = assay: Induction of apoptosis in human HL60 cells assessed as caspase 3/7 activity after 24 hrs by caspase-glo luminescent assay; assay type: cell-based; conditions: HL-60, 24 h; procedure, shortened: as §2
PC-3 [9] = assay: Induction of apoptosis in human PC3 cells assessed as caspase 3/7 activity after 24 hrs by caspase-glo luminescent assay; assay type: cell-based; conditions: PC-3, 24 h; procedure, shortened: as §2
HepG2 [10] = assay: Induction of apoptosis in human HepG2 cells assessed as caspase 3/7 activity after 24 hrs by caspase-glo luminescent assay; assay type: cell-based; conditions: HepG2, 24 h; procedure, shortened: as §2
Staphylococcus aureus [11] = assay: Antibacterial activity against Staphylococcus aureus ATCC 6538 after 24 hrs by microdilution assay; assay type: functional; conditions: ATCC 6538, 24 h
Staphylococcus aureus [12] = assay: Antibacterial activity against methicillin-resistant Staphylococcus aureus HK5996/08 clinical isolate after 24 hrs by microdilution assay; assay type: functional; conditions: HK5996/08, 24 h
[13] = tested on: Staphylococcus epidermidis; assay: Antibacterial activity against Staphylococcus epidermidis HK6966/08 clinical isolate after 24 hrs by microdilution assay; assay type: functional; conditions: HK6966/08, 24 h
Enterococcus sp. [14] = assay: Antibacterial activity against Enterococcus sp. HK14365/08 clinical isolate after 24 hrs by microdilution assay; assay type: functional; conditions: HK14365/08, 24 h
Escherichia coli [15] = assay: Antibacterial activity against Escherichia coli ATCC 8739 after 24 hrs by microdilution assay; assay type: functional; conditions: ATCC 8739, 24 h
Procedure, shortened: (§3)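 Broth microdilution in Mueller-Hinton medium buffered to pH 7.4 (±0.2), with DMSO as diluent at no more than 2% final. Compounds were tested as 2-fold serial dilutions from 2000 to 0.488 µmol/l. The inoculum was 0.5 McFarland (1.5×10^8 cfu/ml). Plates were held at 37 °C and read visually at 24 and 48 h. MIC was taken as 95% growth inhibition versus control, determined twice in duplicate.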

Klebsiella pneumoniae [16] = assay: Antibacterial activity against Klebsiella pneumoniae HK11750/08 clinical isolate after 24 hrs by microdilution assay; assay type: functional; conditions: HK11750/08, 24 h
Klebsiella pneumoniae [17] = assay: Antibacterial activity against Klebsiella pneumoniae HK14368/08 clinical isolate after 24 hrs by microdilution assay; assay type: functional; conditions: HK14368/08, 24 h
Pseudomonas aeruginosa [18] = assay: Antibacterial activity against Pseudomonas aeruginosa ATCC 9027 after 24 hrs by microdilution assay; assay type: functional; conditions: ATCC 9027, 24 h; procedure, shortened: as §3
Staphylococcus aureus [19] = assay: Antibacterial activity against Staphylococcus aureus ATCC 6538 after 48 hrs by microdilution assay; assay type: functional; conditions: ATCC 6538, 48 h
Staphylococcus aureus [20] = assay: Antibacterial activity against methicillin-resistant Staphylococcus aureus HK5996/08 clinical isolate after 48 hrs by microdilution assay; assay type: functional; conditions: HK5996/08, 48 h
[21] = tested on: Staphylococcus epidermidis; assay: Antibacterial activity against Staphylococcus epidermidis HK6966/08 clinical isolate after 48 hrs by microdilution assay; assay type: functional; conditions: HK6966/08, 48 h
Enterococcus sp. [22] = assay: Antibacterial activity against Enterococcus sp. HK14365/08 clinical isolate after 48 hrs by microdilution assay; assay type: functional; conditions: HK14365/08, 48 h
Escherichia coli [23] = assay: Antibacterial activity against Escherichia coli ATCC 8739 after 48 hrs by microdilution assay; assay type: functional; conditions: ATCC 8739, 48 h; procedure, shortened: as §3
Klebsiella pneumoniae [24] = assay: Antibacterial activity against Klebsiella pneumoniae HK11750/08 clinical isolate after 48 hrs by microdilution assay; assay type: functional; conditions: HK11750/08, 48 h
Klebsiella pneumoniae [25] = assay: Antibacterial activity against Klebsiella pneumoniae HK14368/08 clinical isolate after 48 hrs by microdilution assay; assay type: functional; conditions: HK14368/08, 48 h
Pseudomonas aeruginosa [26] = assay: Antibacterial activity against Pseudomonas aeruginosa ATCC 9027 after 48 hrs by microdilution assay; assay type: functional; conditions: ATCC 9027, 48 h; procedure, shortened: as §3

| Compound | IC50 (K562 [7]) [µM] | IC50 (HL-60 [8]) [µM] | IC50 (PC-3 [9]) [µM] | IC50 (HepG2 [10]) [µM] | IC50 (TERT-RPE1 [1]) [µM] | IC50 (BJ) [µM] | IC50 (K562 [2]) [µM] | IC50 (HL-60 [3]) [µM] | IC50 (PC-3 [4]) [µM] | IC50 (MCF7) [µM] | IC50 (HepG2 [5]) [µM] | IC50 (TERT-RPE1 [6]) [µM] | other results |
| --- | --- | --- | --- | --- | --- | --- | --- | --- | --- | --- | --- | --- | --- |
| Cc1ccc(C2=C(c3ccc(Br)cc3)C(=O)OC2)cc1 | 0.29 | 2.77 | > 40 | > 40 | 0.97 | > 40 | 0.3 | 0.65 | > 40 | 14.8 | > 40 | 8.16 | MIC95 (Staphylococcus aureus [11]): 7.81 µM (≈ 2.57 µg/mL); MIC95 (Staphylococcus aureus [12]): 62.5 µM (≈ 20.6 µg/mL); MIC95 [13]: 15.6 µM (≈ 5.14 µg/mL); MIC95 (Enterococcus sp. [14]): > 1000 µM; MIC95 (Escherichia coli [15]): > 1000 µM; MIC95 (Klebsiella pneumoniae [16]): > 1000 µM; MIC95 (Klebsiella pneumoniae [17]): > 1000 µM; MIC95 (Pseudomonas aeruginosa [18]): > 1000 µM; MIC95 (Staphylococcus aureus [19]): 15.6 µM (≈ 5.14 µg/mL); MIC95 (Staphylococcus aureus [20]): 62.5 µM (≈ 20.6 µg/mL); MIC95 [21]: 31.2 µM (≈ 10.3 µg/mL); MIC95 (Enterococcus sp. [22]): > 1000 µM; MIC95 (Escherichia coli [23]): > 1000 µM; MIC95 (Klebsiella pneumoniae [24]): > 1000 µM; MIC95 (Klebsiella pneumoniae [25]): > 1000 µM; MIC95 (Pseudomonas aeruginosa [26]): > 1000 µM |
| O=C1OCC(c2ccc(Cl)cc2)=C1c1ccc(C(F)(F)F)cc1 | > 40 | > 40 | > 40 | > 40 | 14.9 | > 40 | > 40 | > 40 | > 40 | 12.3 | > 40 | > 40 |  |
| COc1ccc(C2=C(c3ccc(OC)c(OC)c3)C(CO)(CO)OC2=O)cc1 | > 40 | > 40 | > 40 | > 40 | > 40 | > 40 | > 40 | > 40 | > 40 | > 40 | > 40 | > 40 | MIC95 (Staphylococcus aureus [11]): > 500 µM; MIC95 (Staphylococcus aureus [12]): 500 µM (≈ 193 µg/mL); MIC95 [13]: 250 µM (≈ 96.6 µg/mL); MIC95 (Enterococcus sp. [14]): > 500 µM; MIC95 (Escherichia coli [15]): > 500 µM; MIC95 (Klebsiella pneumoniae [16]): > 500 µM; MIC95 (Klebsiella pneumoniae [17]): > 500 µM; MIC95 (Pseudomonas aeruginosa [18]): > 500 µM; MIC95 (Staphylococcus aureus [19]): > 500 µM; MIC95 (Staphylococcus aureus [20]): 500 µM (≈ 193 µg/mL); MIC95 [21]: 250 µM (≈ 96.6 µg/mL); MIC95 (Enterococcus sp. [22]): > 500 µM; MIC95 (Escherichia coli [23]): > 500 µM; MIC95 (Klebsiella pneumoniae [24]): > 500 µM; MIC95 (Klebsiella pneumoniae [25]): > 500 µM; MIC95 (Pseudomonas aeruginosa [26]): > 500 µM |
| O=C(O)c1cn(C2CC2)c2cc(N3CCNCC3)c(F)cc2c1=O [CIPROFLOXACIN] |  |  |  |  |  |  |  |  |  |  |  |  | MIC95 (Escherichia coli [15]): 0.06 µM (≈ 0.0199 µg/mL); MIC95 (Pseudomonas aeruginosa [18]): 3.9 µM (≈ 1.29 µg/mL); MIC95 (Escherichia coli [23]): 0.06 µM (≈ 0.0199 µg/mL); MIC95 (Pseudomonas aeruginosa [26]): 7.81 µM (≈ 2.59 µg/mL) |
| COc1cc(C2=C(c3ccc4c(c3)OCO4)C(=O)OC2)cc(OC)c1OC | > 40 | > 40 | > 40 | > 40 | > 40 | > 40 | > 40 | > 40 | > 40 | > 40 | > 40 | > 40 |  |
| CC[C@@]1(O)C(=O)OCc2c1cc1n(c2=O)Cc2cc3ccccc3nc2-1 [CAMPTOTHECIN] | 0.711 | 0.07 | > 40 | 4.37 | > 40 | > 40 | 0.09 | 0.02 | 0.4 | 0.34 | 0.43 | 27.2 |  |

Continued, in another order:

| IC50 (K562 [7]) [µM] | IC50 (HL-60 [8]) [µM] | IC50 (PC-3 [9]) [µM] | IC50 (HepG2 [10]) [µM] | Compound | IC50 (TERT-RPE1 [1]) [µM] | IC50 (BJ) [µM] | IC50 (K562 [2]) [µM] | IC50 (HL-60 [3]) [µM] | IC50 (PC-3 [4]) [µM] | IC50 (MCF7) [µM] | IC50 (HepG2 [5]) [µM] | IC50 (TERT-RPE1 [6]) [µM] | other results |
| --- | --- | --- | --- | --- | --- | --- | --- | --- | --- | --- | --- | --- | --- |
| > 40 | > 40 | > 40 | > 40 | O=C1OCC(c2ccc(O)cc2)=C1c1ccc(Br)cc1 | > 40 | > 40 | > 40 | > 40 | > 40 | > 40 | > 40 | > 40 |  |
| > 40 | 0.44 | > 40 | > 40 | Cc1ccc(C2=C(c3ccc(Cl)cc3Cl)C(=O)OC2)cc1 | 0.91 | > 40 | 0.19 | 0.27 | > 40 | 23.9 | > 40 | 10.1 |  |
| > 40 | > 40 | > 40 | > 40 | CCc1ccc(C2=C(c3ccc(Br)cc3)C(=O)OC2)cc1 | 1.3 | > 40 | 0.47 | 1.02 | > 40 | 13 | > 40 | > 40 |  |
| > 40 | 0.54 | > 40 | > 40 | Cc1ccc(C2=C(c3ccc(Cl)c(Cl)c3)C(=O)OC2)cc1 | 0.54 | > 40 | 0.12 | 0.23 | > 40 | 15.4 | > 40 | 3.5 |  |
| > 40 | > 40 | > 40 | > 40 | Cc1ccc(C2=C(c3ccccc3Cl)C(=O)OC2)cc1 | 2.09 | > 40 | 0.78 | 1.04 | > 40 | > 40 | > 40 | 13.3 |  |
